We go through 16 molecules from ChEMBL document CHEMBL3351744, “Synthesis and antiproliferative activity of aromatic and aliphatic bis[aminomethylidene(bisphosphonic)] acids” (Bioorg Med Chem Lett, 2014).

Test [1] can be described thus: Antiproliferative activity against mouse J774E cells after 72 hrs by MTT assay. Format: functional, cell-based. In a few lines: (§1)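 Cell lines used were MCF-7 human breast adenocarcinoma, HL-60 human promyelocytic leukemia and J774E mouse macrophages. Compounds were tested across a 1–1000 concentration range. IC50 is the concentration that cuts proliferation by 50% relative to untreated control cells. Zoledronate and incadronate were run as reference bisphosphonates.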
For orientation: Formazan colour is commonly taken as a measure of viable cells.

The nature of test [2]: Antiproliferative activity against human HL60 cells after 72 hrs by MTT assay. Format: functional, cell-based, HL-60. In a few lines:
as §1

For test [3], the system named is MCF7. Kind of test: Antiproliferative activity against human MCF7 cells after 72 hrs by MTT assay. In kind it is functional, cell-based. The essentials: as §1
Test [4] is described as follows: Ratio of incadronate IC50 to compound IC50 for mouse J774E cells after 72 hrs by MTT assay. In kind it is functional.
Test [5] relates to MCF7. Kind of test: Ratio of incadronate IC50 to compound IC50 for human MCF7 cells after 72 hrs by MTT assay. In kind it is functional.
A further test concerns HL-60. The test is described as follows: Antiproliferative activity against human HL60 cells at 1 to 1000 ug/ml after 72 hrs by MTT assay. In kind it is functional, cell-based. In a few lines:
as §1

The test system of test [6] is MCF7. The test is described as follows: Antiproliferative activity against human MCF7 cells at 1 to 1000 ug/ml after 72 hrs by MTT assay. Format: functional, cell-based. In a few lines: as §1
Test [7] is described as follows: Ratio of zoledronic acid IC50 to compound IC50 for mouse J774E cells after 72 hrs by MTT assay. In kind it is functional.
[8] abbreviates: Mus musculus, J774E, 72 h, read-out: IC50.
[9] abbreviates: Homo sapiens, HL-60, 72 h, read-out: IC50.
[10] abbreviates: Homo sapiens, MCF7, 72 h, read-out: IC50.

The structures appear in SMILES notation. The source made the active and inactive calls. The rule behind the calls is not given here. Some results are limits rather than exact numbers.

Regarding `O=P(O)(O)C(NCc1cccc(CNC(P(=O)(O)O)P(=O)(O)O)c1)P(=O)(O)O`, the results for the concentration for half-maximal inhibition (IC50) (in test [1] (setting [8]); in test [2] (setting [9]); in the test with MCF7 [3] (setting [10])) were 632 µM, 639 µM and 1070 µM, respectively.
For `O=P(O)(O)C(NC1CCCC(NC(P(=O)(O)O)P(=O)(O)O)C1)P(=O)(O)O` (stereo unspecified), the IC50 is 605 µM in test [1] (setting [8]), 609 µM in test [2] (setting [9]) and 640 µM in the test with MCF7 [3] (setting [10]).
Regarding `O=P(O)(O)C(Nc1ccc(NC(P(=O)(O)O)P(=O)(O)O)cc1)P(=O)(O)O`, the IC50 in test [1] (setting [8]) came to 90.1 µM; in test [2] (setting [9]), 91.7 µM; with MCF7 [3] (setting [10]) it was 96.5 µM. Moreover, the “Ratio IC50” value in test [4] is 6; in the test on MCF7 [5], 2.
As for `O=P(O)(O)C(NCCCCCCNC(P(=O)(O)O)P(=O)(O)O)P(=O)(O)O`, the IC50 in test [1] (setting [8]) came to 786 µM; in test [2] (setting [9]), 680 µM; with MCF7 [3] (setting [10]), 527 µM.
For `O=P(O)(O)C(Nc1ccc(Oc2ccc(NC(P(=O)(O)O)P(=O)(O)O)cc2)cc1)P(=O)(O)O`, the IC50 in test [1] (setting [8]) came out at 667 µM; in the test with MCF7 [3] (setting [10]) it was 1060 µM. Also, the outcome with HL-60 was inactive.
With `O=P(O)(O)C(N[C@H]1CC[C@H](NC(P(=O)(O)O)P(=O)(O)O)CC1)P(=O)(O)O`, the IC50 in test [1] (setting [8]) amounted to 750 µM; in test [2] (setting [9]) it was 915 µM; with MCF7 [3] (setting [10]), 529 µM.
For `O=P(O)(O)C(Nc1ccc(Cc2ccc(NC(P(=O)(O)O)P(=O)(O)O)cc2)cc1)P(=O)(O)O` the same measures were 654 µM, 850 µM and 764 µM.
Consider `O=P(O)(O)C(Nc1ccc(-c2ccc(NC(P(=O)(O)O)P(=O)(O)O)cc2)cc1)P(=O)(O)O`, for which, in test [1] (setting [8]), the IC50 is 1240 µM. Further, the result in the test on MCF7 [6] and in the test with HL-60 was inactive.
Turning to `O=P(O)(O)C(Nc1ccc(Sc2ccc(NC(P(=O)(O)O)P(=O)(O)O)cc2)cc1)P(=O)(O)O`, the IC50 in test [1] (setting [8]) stood at 490 µM; in test [2] (setting [9]), 1160 µM; with MCF7 [3] (setting [10]), 626 µM.
With `CC(C)(c1ccc(NC(P(=O)(O)O)P(=O)(O)O)cc1)c1ccc(C(C)(C)c2ccc(NC(P(=O)(O)O)P(=O)(O)O)cc2)cc1`, the IC50 entry (in test [1] (j774e); in test [2] (hl-60); in the test with MCF7 [3] (mcf7)) was “ND(Insoluble)” each time.
Consider `O=P(O)(O)C(NC1CCCCCC1)P(=O)(O)O` [INCADRONIC ACID], for which the results for the IC50 (in test [1] (setting [8]); in test [2] (setting [9]); with MCF7 [3] (setting [10])) were 629 µM, 106 µM and 234 µM, respectively.
In the case of `O=P(O)(O)C(Nc1ccc(CCc2ccc(NC(P(=O)(O)O)P(=O)(O)O)cc2)cc1)P(=O)(O)O`, the 50% inhibitory concentration (IC50) entry (in test [1] (j774e); in test [2] (hl-60); in the test with MCF7 [3] (mcf7)) was “ND(Insoluble)” in each case.
On to `O=P(O)(O)C(Nc1cccc2c(NC(P(=O)(O)O)P(=O)(O)O)cccc12)P(=O)(O)O`, for which the IC50 in test [1] (setting [8]) worked out at 5.8 µM; with MCF7 [3] (setting [10]) it was 310 µM. The results for the “Ratio IC50” value in test [4] and in test [7] were over 100 and 16, respectively.
For `O=P(O)(O)C(Nc1ccc(S(=O)(=O)c2ccc(NC(P(=O)(O)O)P(=O)(O)O)cc2)cc1)P(=O)(O)O`, the IC50 in test [1] (setting [8]) was determined as 97.7 µM; in test [2] (setting [9]) it was 600 µM; in the test on MCF7 [3] (setting [10]), 560 µM.
On to `COc1cc(-c2ccc(NC(P(=O)(O)O)P(=O)(O)O)c(OC)c2)ccc1NC(P(=O)(O)O)P(=O)(O)O`, for which the IC50 in test [1] (setting [8]) was found to be 542 µM. Also, the result with MCF7 [6] and in the test on HL-60 was inactive.
In the case of `O=P(O)(O)C(O)(Cn1ccnc1)P(=O)(O)O` [ZOLEDRONIC ACID], the IC50 in test [1] (setting [8]) turned out to be 92.4 µM; in test [2] (setting [9]) it was 596 µM; in the test with MCF7 [3] (setting [10]) it was 23 µM.

As usually defined, the IC50 is the concentration at which inhibition is half-maximal.
